Rows were chosen to be rich in hits. Some 2% of all compounds tested hit in one or more screens of this group.
EBNA-1 inhibitor – blocks EBNA-1 binding to DNA. EBNA-1 DNA binding, fluorescence polarization. inhibition, % at 14.8 µM. hit rate 0.34% among 300,000; in the data active = inhibition above about 28%
FID counter – counter-screen for HCV NS3 helicase inhibitors: DNA intercalator displacement | DNA fluorescent intercalator displacement, fluorescence | inhibition, % at 7.9 µM | hit rate 0.17% among 290,000; in the data active = inhibition above about 37%;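 also: 0% = vehicle and 100% = reference compound; higher means more ethidium bromide displaced from hairpin DNA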
HCV NS3 hel inh – blocks Hepatitis C virus NS3 helicase unwinding. hit rate 0.56% among 290,000. inhibition, % at 10.9 µM. NS3 helicase DNA unwinding, Cy5 molecular beacon fluorescence;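 active = inhibition above the mean of all tested compounds plus 3 SD, set per campaign, cut at about 35% in these data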;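 also: 0% = DMSO wells and 100% = thioflavine S control wells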
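Test system: hepatitis C virus NS3 helicase domain fragment enzyme. Also added: annealed dual-labelled DNA beacon duplex, ATP-started. Timing: 60 min unwinding reaction at 25 °C after ATP addition. Technique: Cy5 fluorescence. Measure: % inhibition of unwinding.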
ZTA counter – ZTA (EBV) inhibition in EBNA-1 counter-screen; AID 2234; inhibition, % at 11 µM; P03206; hit rate 0.15% among 320,000; ZTA-DNA binding, fluorescence polarization; in the data active = inhibition above about 33%
Target sequence (P03206 whole entry, looked up): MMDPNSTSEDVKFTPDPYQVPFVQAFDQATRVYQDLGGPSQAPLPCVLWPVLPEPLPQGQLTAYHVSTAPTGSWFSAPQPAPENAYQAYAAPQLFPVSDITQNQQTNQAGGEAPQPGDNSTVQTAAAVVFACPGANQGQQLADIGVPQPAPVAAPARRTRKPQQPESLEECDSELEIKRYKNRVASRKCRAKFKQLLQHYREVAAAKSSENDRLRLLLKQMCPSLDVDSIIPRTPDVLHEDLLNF
GPR7 antag – human neuropeptides B/W receptor 1 antagonism; GPR7-expressing cells, fluorescence antagonist assay; inhibition, % at 4.4 µM; hit rate 1.1% among 290,000; AID 1861; in the data active = inhibition above about 16%, passing the limit was not always enough;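 also: cells stimulated with the agonist NPW; 0% = agonist with vehicle and 100% = vehicle without agonist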
Target sequence (P48145 whole entry, looked up): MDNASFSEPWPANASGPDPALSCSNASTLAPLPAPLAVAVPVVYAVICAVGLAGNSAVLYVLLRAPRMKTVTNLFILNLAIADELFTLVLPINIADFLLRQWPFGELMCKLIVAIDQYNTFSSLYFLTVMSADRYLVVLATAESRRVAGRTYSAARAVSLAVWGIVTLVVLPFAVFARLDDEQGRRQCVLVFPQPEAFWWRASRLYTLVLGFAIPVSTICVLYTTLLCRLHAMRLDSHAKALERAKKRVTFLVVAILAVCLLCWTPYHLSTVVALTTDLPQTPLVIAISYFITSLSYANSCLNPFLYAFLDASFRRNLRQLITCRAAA
GPR7 antag conf – confirmation of human GPR7 antagonists. shares compounds with GPR7 antag. hit rate 52% among 2,400. AID 1952. inhibition, % at 4.4 µM. GPR7-expressing cells, calcium fluorescence antagonist mode; in the data active = inhibition above about 24%;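 also: stimulated with the GPR7 agonist NPW; 0% = agonist plus vehicle and 100% = vehicle alone without agonist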
MCHR1 antag – antagonizes human MCHR1, a GPR7 antagonist counter-screen; inhibition, % at 4.4 µM; MCHR1-expressing cells, fluorescence antagonist assay; hit rate 62% among 2,400; shares compounds with GPR7 antag; in the data active = inhibition above about 22%;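 also: 0% = vehicle with agonist and 100% = vehicle without agonist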
* hit, by the source's call.

For COc1ccc(C/C(=N\OC(C)=O)c2ccc(OC)cc2)cc1 the results were EBNA-1 inhibitor -3, FID counter -24, HCV NS3 hel inh 3, ZTA counter 7, GPR7 antag 40*, GPR7 antag conf 15 and MCHR1 antag 19.
Screening CC1(c2ccc(OC(F)F)cc2)NC(=O)N(CC(=O)Nc2cccc(F)c2)C1=O (stereo unspecified) returned EBNA-1 inhibitor 3, FID counter 1, HCV NS3 hel inh -13, ZTA counter -2, GPR7 antag 94*, GPR7 antag conf 93* and MCHR1 antag 92*.
CCCCn1c(N)nc2ccccc21 was read as EBNA-1 inhibitor -1, FID counter 1, HCV NS3 hel inh -7, ZTA counter -11 and GPR7 antag -4.
CC(=O)NC(=S)Nc1cccc2c(C)cc(C)nc12 was read as EBNA-1 inhibitor 6, FID counter 1, HCV NS3 hel inh 4, ZTA counter 2 and GPR7 antag 1.
COc1ccc(C2Nc3cccc4cccc(c34)N2)cc1 was read as EBNA-1 inhibitor 0, FID counter 3, HCV NS3 hel inh 6, ZTA counter -1 and GPR7 antag 0.
Cc1nc(C(=O)N2CCc3c([nH]c4ccccc34)C2c2cc(F)ccc2F)cs1 (stereo unspecified) was read as EBNA-1 inhibitor -20, FID counter -28, HCV NS3 hel inh -36, ZTA counter -1, GPR7 antag 22*, GPR7 antag conf 1 and MCHR1 antag 9.
`Brc1cccc(C2Nc3cccc4cccc(c34)N2)c1` gave EBNA-1 inhibitor -9, FID counter -3, HCV NS3 hel inh 24, ZTA counter -6 and GPR7 antag -7.
`C=CCc1cc(Cl)ccc1OCCOCCN(C)C` gave EBNA-1 inhibitor -8, FID counter 32, HCV NS3 hel inh -25, ZTA counter -18, GPR7 antag 40*, GPR7 antag conf 8 and MCHR1 antag 12.
For Fc1ccc(-c2cc(C(F)(F)C(F)F)[nH]n2)cc1 the results were EBNA-1 inhibitor 10, FID counter 0, HCV NS3 hel inh -1, ZTA counter -12, GPR7 antag 42*, GPR7 antag conf 64* and MCHR1 antag 63*.
Screening Cc1ccccc1C(=O)Nc1ccc2c(c1)CCCN2C(=O)c1cccs1 returned EBNA-1 inhibitor 5, FID counter -38, HCV NS3 hel inh 4, ZTA counter -1, GPR7 antag 25*, GPR7 antag conf 16 and MCHR1 antag 35*.
`O=C(NC1(C(F)(F)F)NC(=O)N(Cc2ccccc2)C1=O)c1cccs1` (stereo unspecified) gave EBNA-1 inhibitor -4, FID counter 1, HCV NS3 hel inh -13, ZTA counter 5 and GPR7 antag -3.
`CCOc1ncccc1C(=O)OCc1cc(=O)oc2c(C)c(C)ccc12` gave FID counter -20, HCV NS3 hel inh 7 and GPR7 antag 2.
NC(=O)c1cccc2ccccc12 was read as EBNA-1 inhibitor -2, FID counter -2, HCV NS3 hel inh -6, ZTA counter 7 and GPR7 antag -13.
CN(c1ccccc1)S(=O)(=O)c1ccc(C(=O)NCCc2ccc(F)cc2)cc1 was read as EBNA-1 inhibitor -3, FID counter -27, HCV NS3 hel inh -12, ZTA counter -8, GPR7 antag 27*, GPR7 antag conf 23 and MCHR1 antag 18.
Screening COc1ccc(CCNC(=O)c2ccccc2C(=O)NCCc2ccc(OC)c(OC)c2)cc1OC returned EBNA-1 inhibitor -3 and ZTA counter -22.
COc1cc(C(CC(=O)Nc2ccccn2)N2Cc3ccccc3C2=O)cc(OC)c1OC (stereo unspecified) was read as EBNA-1 inhibitor -9, FID counter -23, HCV NS3 hel inh -2, ZTA counter -12 and GPR7 antag -6.
Screening CC(c1ccon1)N(C)C(=O)CCc1nnc(C2(c3ccc(Cl)cc3)CCC2)o1 (stereo unspecified) returned EBNA-1 inhibitor 8, FID counter -34, HCV NS3 hel inh 7, ZTA counter 17, GPR7 antag 25*, GPR7 antag conf -6 and MCHR1 antag 4.
For COc1ccc2[nH]c3c4c(ccc3c2c1)C(=O)C=CC4=O the results were FID counter 11, HCV NS3 hel inh 13, GPR7 antag 23*, GPR7 antag conf 62* and MCHR1 antag 80*.
`CC(C)C(NC(=O)c1c(F)cccc1F)C(=O)N1CCN(S(=O)(=O)/C=C/c2ccccc2)CC1` (stereo unspecified) gave ZTA counter -2.
For COc1ccccc1CNC(=O)CN(C)Cc1ccc(SC)cc1 the results were EBNA-1 inhibitor -14, FID counter -4, HCV NS3 hel inh -16, ZTA counter 7, GPR7 antag 26*, GPR7 antag conf 37* and MCHR1 antag 36*.
`Cc1cc(NC(=O)CN2C(=O)NC(C)(c3ccc(OC(F)F)cc3)C2=O)no1` (stereo unspecified) gave EBNA-1 inhibitor -6, FID counter -6, HCV NS3 hel inh 7, ZTA counter -18, GPR7 antag 50*, GPR7 antag conf 51* and MCHR1 antag 48*.
`COc1cc(CN2CCCC(C(=O)N3CCc4ccccc4C3)C2)cc(OC)c1OC` (stereo unspecified) gave EBNA-1 inhibitor -18, FID counter 9, HCV NS3 hel inh -20, ZTA counter 4 and GPR7 antag 3.
For Cc1ccc(C(=O)NCC(=O)N2CCCC(C(F)(F)F)C2)s1 (stereo unspecified) the results were EBNA-1 inhibitor -2 and ZTA counter -3.
`O=C(NCCCn1ccnc1)C1CCN(S(=O)(=O)c2ccc(F)cc2)CC1` gave EBNA-1 inhibitor -4, FID counter -4, HCV NS3 hel inh -10, ZTA counter 1 and GPR7 antag -8.
For CCS(=O)(=O)c1ncc(Cl)c(C(=O)Nc2ccc(S(=O)(=O)N3CCC(C)CC3)cc2)n1 the results were EBNA-1 inhibitor 5, FID counter -31, HCV NS3 hel inh -30, ZTA counter 1, GPR7 antag 58*, GPR7 antag conf 89* and MCHR1 antag 95*.
CC(C)NC(=O)c1cc(-c2ccc3c(c2)OCO3)on1 was read as EBNA-1 inhibitor -20, FID counter -9, HCV NS3 hel inh 10, ZTA counter -3, GPR7 antag 44*, GPR7 antag conf 0 and MCHR1 antag 12.
Screening c1ccc(-c2ccc(-n3ccnc3)cc2)cc1 returned EBNA-1 inhibitor 4, FID counter -4, HCV NS3 hel inh -6, ZTA counter -9 and GPR7 antag 14.
For Fc1ccc(CNC(=S)Nc2cccc(Cl)c2)cc1 the results were EBNA-1 inhibitor 7, FID counter 7, HCV NS3 hel inh -10, ZTA counter 8, GPR7 antag 36*, GPR7 antag conf 14 and MCHR1 antag 53*.
`O=C(O)CCNS(=O)(=O)c1cccc2nsnc12` gave EBNA-1 inhibitor 17 and ZTA counter 4.

Compound activity from PubChem BioAssay.
